Assay results taken from ChEMBL document CHEMBL1155278, “3,4-Diaryl-isoxazoles and -imidazoles as potent dual inhibitors of p38alpha mitogen activated protein kinase and casein kinase 1delta” (J Med Chem, 2009).

Key:
[1] = target: Calcium/calmodulin-dependent protein kinase kinase 1 (Homo sapiens) (UniProt Q8N5S9); assay: Inhibition of CAMKKalpha assessed as residual activity at 10 uM by Cherenkov counting relative to control
How it was run: (§1)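 Single-point profiling at 10 µM in a panel of 78 protein kinases. Kinase activity is expressed as a percentage relative to control assays without compound.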

[2] = target: Serine/threonine-protein kinase PAK 6 (Homo sapiens) (UniProt Q9NQU5); assay: Inhibition of PAK6 assessed as residual activity at 10 uM by Cherenkov counting relative to control in presence of 20 uM ATP
[3] = target: MAP kinase-activated protein kinase 2 (Homo sapiens) (UniProt P49137); assay: Inhibition of MAPKAPK2 assessed as residual activity at 10 uM by Cherenkov counting relative to control in presence of 20 uM ATP
[4] = target: Insulin receptor-related protein (Homo sapiens) (UniProt P14616); assay: Inhibition of IRR assessed as residual activity at 10 uM by Cherenkov counting relative to control in presence of 5 uM ATP
[5] = target: Homeodomain-interacting protein kinase 3 (Homo sapiens) (UniProt Q9H422); assay: Inhibition of HIPK3 assessed as residual activity at 10 uM by Cherenkov counting relative to control; how it was run: as §1
[6] = target: Serine/threonine-protein kinase PLK1 (Homo sapiens) (UniProt P53350); assay: Inhibition of PLK1 assessed as residual activity at 10 uM by Cherenkov counting relative to control in presence of 5 uM ATP
How it was run: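 Single-concentration profiling at 10 μM in a 78-kinase panel. Kinase activity is expressed as a percentage of control assays run without compound.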

[7] = target: MAP kinase-interacting serine/threonine-protein kinase 2 (Homo sapiens) (UniProt Q9HBH9); assay: Inhibition of MNK2 assessed as residual activity at 10 uM by Cherenkov counting relative to control in presence of 50 uM ATP
[8] = target: Ribosomal protein S6 kinase beta-1 (Homo sapiens) (UniProt P23443); assay: Inhibition of S6K1 assessed as residual activity at 0.1 uM by Cherenkov counting relative to control in presence of 20 uM ATP
How it was run: (§2)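 Single-concentration screen at 0.1 μM in a 76-kinase panel. ATP for each kinase was set near its Km for ATP. Residual activity is given as a percentage of control assays without compound, mean of n = 3 ± SD.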

[9] = target: MAP kinase-interacting serine/threonine-protein kinase 1 (Homo sapiens) (UniProt Q9BUB5); assay: Inhibition of MNK1 assessed as residual activity at 0.1 uM by Cherenkov counting relative to control in presence of 50 uM ATP
How it was run: (§3)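 Single-concentration selectivity screen at 0.1 μM against a panel of 76 protein kinases. Each kinase was run at an ATP level approximating its Km for ATP. Output is mean residual activity as % of the control assay without compound, n = 3 ± SD.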

[10] = target: Mitogen-activated protein kinase 11 (Homo sapiens) (UniProt Q15759); assay: Inhibition of p38beta assessed as residual activity at 0.1 uM by Cherenkov counting relative to control; how it was run: as §2
[11] = target: Serine/threonine-protein kinase PAK 4 (Homo sapiens) (UniProt O96013); assay: Inhibition of PAK4 assessed as residual activity at 0.1 uM by Cherenkov counting relative to control in presence of 5 uM ATP; how it was run: as §3
[12] = target: T1, Serine/threonine-protein kinase Chk1 (Homo sapiens) (UniProt O14757); assay: Inhibition of CHK1 assessed as residual activity at 0.1 uM by Cherenkov counting relative to control in presence of 20 uM ATP
T1 sequence (whole entry): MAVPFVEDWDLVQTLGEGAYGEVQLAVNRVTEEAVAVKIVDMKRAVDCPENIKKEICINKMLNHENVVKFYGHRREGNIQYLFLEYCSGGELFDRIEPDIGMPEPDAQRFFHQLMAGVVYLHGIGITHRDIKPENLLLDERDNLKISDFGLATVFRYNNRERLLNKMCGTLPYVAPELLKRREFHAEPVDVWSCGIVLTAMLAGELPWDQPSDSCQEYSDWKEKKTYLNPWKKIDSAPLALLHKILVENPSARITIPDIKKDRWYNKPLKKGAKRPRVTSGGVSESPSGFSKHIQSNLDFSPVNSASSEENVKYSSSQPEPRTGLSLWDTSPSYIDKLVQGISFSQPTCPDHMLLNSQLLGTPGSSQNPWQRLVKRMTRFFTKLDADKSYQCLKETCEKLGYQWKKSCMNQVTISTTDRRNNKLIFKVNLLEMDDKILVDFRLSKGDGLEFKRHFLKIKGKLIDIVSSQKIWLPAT
How it was run: (§4)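 Single-concentration screen at 0.1 µM across a panel of 76 protein kinases. Each kinase was run at an ATP concentration approximating its ATP Km. Results are % mean residual activity versus control assays without compound (n = 3 ± SD).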

[13] = target: Serine/threonine-protein kinase PAK 5 (Homo sapiens) (UniProt Q9P286); assay: Inhibition of PAK5 assessed as residual activity at 0.1 uM by Cherenkov counting relative to control in presence of 20 uM ATP; how it was run: as §3
[14] = target: T2, Dual specificity tyrosine-phosphorylation-regulated kinase 2 (Homo sapiens) (UniProt Q92630); assay: Inhibition of DYRK2 assessed as residual activity at 0.1 uM by Cherenkov counting relative to control in presence of 50 uM ATP; how it was run: as §4
T2 sequence (whole entry): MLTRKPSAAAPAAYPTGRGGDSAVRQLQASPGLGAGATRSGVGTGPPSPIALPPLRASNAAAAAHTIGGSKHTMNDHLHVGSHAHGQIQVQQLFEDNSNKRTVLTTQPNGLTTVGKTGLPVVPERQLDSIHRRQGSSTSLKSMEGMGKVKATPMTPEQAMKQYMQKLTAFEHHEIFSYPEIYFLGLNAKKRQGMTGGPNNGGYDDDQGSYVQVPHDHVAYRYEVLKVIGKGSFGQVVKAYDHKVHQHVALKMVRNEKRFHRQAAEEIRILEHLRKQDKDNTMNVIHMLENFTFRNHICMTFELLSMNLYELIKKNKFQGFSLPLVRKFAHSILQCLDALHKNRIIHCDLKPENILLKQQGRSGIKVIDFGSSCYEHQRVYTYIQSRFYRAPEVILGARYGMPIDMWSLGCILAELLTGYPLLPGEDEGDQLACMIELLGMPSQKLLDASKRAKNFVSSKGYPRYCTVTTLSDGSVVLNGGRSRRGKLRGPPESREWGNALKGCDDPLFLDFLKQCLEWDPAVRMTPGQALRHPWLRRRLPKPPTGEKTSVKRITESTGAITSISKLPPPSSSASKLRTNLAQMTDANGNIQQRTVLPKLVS

[15] = target: Maternal embryonic leucine zipper kinase (Homo sapiens) (UniProt Q14680); assay: Inhibition of MELK assessed as residual activity at 0.1 uM by Cherenkov counting relative to control in presence of 50 uM ATP; how it was run: as §3
[16] = target: Aurora kinase B (Homo sapiens) (UniProt Q96GD4); assay: Inhibition of Aurora B assessed as residual activity at 0.1 uM by Cherenkov counting relative to control in presence of 20 uM ATP; how it was run: as §4

Maternal embryonic leucine zipper kinase (Homo sapiens), sequence (Q14680 whole entry, looked up): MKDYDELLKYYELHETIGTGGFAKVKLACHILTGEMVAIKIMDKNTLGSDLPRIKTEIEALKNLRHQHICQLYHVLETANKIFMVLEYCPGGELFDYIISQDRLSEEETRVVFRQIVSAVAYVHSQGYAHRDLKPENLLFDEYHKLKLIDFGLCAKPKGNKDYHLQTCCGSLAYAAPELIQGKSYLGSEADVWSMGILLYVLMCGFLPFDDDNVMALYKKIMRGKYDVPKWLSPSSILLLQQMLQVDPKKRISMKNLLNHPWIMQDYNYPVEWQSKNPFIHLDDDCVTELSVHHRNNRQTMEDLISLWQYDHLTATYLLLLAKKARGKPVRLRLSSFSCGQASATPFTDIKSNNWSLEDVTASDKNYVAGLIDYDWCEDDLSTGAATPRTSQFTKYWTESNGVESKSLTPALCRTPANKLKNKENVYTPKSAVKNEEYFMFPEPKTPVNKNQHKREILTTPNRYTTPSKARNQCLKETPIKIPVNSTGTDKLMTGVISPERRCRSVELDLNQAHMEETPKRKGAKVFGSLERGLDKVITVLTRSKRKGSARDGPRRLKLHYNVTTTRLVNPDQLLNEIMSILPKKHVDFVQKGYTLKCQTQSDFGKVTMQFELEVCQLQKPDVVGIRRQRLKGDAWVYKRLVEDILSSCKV
Mitogen-activated protein kinase 11 (Homo sapiens), sequence (Q15759 whole entry): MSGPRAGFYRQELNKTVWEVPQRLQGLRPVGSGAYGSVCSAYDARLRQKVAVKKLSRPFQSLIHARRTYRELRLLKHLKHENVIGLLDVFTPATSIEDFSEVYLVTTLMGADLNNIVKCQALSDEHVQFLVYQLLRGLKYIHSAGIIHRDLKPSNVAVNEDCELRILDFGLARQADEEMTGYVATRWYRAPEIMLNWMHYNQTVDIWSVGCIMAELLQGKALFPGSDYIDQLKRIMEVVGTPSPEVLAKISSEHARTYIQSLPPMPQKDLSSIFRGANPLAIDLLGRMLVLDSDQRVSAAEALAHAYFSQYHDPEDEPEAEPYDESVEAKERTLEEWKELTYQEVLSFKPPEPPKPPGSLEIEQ
Serine/threonine-protein kinase PAK 5 (Homo sapiens), sequence (Q9P286 whole entry, looked up): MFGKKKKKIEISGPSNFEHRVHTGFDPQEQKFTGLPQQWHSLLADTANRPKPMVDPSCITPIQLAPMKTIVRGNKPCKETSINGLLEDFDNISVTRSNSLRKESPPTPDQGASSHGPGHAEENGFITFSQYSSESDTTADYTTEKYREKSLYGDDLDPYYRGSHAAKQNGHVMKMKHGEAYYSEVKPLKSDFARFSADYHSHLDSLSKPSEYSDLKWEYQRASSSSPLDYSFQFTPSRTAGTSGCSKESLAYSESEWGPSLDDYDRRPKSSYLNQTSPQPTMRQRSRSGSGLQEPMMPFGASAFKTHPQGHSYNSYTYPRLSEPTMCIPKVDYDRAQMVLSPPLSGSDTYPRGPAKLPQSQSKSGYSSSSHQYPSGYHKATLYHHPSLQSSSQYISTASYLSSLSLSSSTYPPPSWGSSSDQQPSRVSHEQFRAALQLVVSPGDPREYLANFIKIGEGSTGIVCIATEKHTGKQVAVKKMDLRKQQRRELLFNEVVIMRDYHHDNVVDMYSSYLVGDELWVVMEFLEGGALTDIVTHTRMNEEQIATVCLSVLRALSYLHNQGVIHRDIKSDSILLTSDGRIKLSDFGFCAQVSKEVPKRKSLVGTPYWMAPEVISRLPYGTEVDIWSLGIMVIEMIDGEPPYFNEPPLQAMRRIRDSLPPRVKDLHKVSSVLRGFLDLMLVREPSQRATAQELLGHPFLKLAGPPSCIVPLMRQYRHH
MAP kinase-interacting serine/threonine-protein kinase 2 (Homo sapiens), sequence (Q9HBH9 whole entry, looked up): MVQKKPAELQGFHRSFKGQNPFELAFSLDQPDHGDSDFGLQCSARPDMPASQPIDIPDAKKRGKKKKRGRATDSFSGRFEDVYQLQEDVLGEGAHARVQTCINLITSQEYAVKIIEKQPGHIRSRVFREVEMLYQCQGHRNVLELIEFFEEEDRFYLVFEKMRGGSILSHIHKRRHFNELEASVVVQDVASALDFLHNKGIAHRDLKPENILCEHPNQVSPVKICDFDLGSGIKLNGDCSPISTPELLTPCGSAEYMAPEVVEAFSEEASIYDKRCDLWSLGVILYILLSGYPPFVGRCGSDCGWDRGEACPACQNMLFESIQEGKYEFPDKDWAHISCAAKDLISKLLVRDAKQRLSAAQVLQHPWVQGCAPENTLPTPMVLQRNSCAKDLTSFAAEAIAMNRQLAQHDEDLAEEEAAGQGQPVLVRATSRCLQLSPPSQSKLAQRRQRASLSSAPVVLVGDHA
MAP kinase-interacting serine/threonine-protein kinase 1 (Homo sapiens), sequence (Q9BUB5 whole entry, looked up): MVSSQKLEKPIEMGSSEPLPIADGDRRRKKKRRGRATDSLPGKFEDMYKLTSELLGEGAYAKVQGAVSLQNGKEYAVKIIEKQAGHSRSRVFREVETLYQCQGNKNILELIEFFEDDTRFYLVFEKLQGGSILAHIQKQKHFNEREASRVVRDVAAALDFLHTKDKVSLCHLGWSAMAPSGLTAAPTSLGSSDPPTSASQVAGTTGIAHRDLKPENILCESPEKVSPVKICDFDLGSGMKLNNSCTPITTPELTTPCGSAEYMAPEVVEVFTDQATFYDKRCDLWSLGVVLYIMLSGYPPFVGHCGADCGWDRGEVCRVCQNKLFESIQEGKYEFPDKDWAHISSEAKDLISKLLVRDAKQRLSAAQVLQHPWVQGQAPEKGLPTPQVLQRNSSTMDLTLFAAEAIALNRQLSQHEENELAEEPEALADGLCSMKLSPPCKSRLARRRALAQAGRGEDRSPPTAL
Calcium/calmodulin-dependent protein kinase kinase 1 (Homo sapiens), sequence (Q8N5S9 whole entry, looked up): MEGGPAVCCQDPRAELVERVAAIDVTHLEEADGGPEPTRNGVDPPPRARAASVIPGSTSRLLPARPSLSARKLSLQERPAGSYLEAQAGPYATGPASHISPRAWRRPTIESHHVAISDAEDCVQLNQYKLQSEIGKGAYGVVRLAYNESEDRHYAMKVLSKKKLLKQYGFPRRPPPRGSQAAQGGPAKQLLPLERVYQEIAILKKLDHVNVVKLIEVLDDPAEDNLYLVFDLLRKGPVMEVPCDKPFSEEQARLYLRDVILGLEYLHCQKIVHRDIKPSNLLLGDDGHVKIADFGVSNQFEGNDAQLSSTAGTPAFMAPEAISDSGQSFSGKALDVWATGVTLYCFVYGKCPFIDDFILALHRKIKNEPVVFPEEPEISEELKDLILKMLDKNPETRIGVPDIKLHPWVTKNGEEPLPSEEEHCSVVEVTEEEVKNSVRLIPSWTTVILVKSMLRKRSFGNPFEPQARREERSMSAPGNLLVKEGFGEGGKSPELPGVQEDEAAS
MAP kinase-activated protein kinase 2 (Homo sapiens), sequence (P49137 whole entry, looked up): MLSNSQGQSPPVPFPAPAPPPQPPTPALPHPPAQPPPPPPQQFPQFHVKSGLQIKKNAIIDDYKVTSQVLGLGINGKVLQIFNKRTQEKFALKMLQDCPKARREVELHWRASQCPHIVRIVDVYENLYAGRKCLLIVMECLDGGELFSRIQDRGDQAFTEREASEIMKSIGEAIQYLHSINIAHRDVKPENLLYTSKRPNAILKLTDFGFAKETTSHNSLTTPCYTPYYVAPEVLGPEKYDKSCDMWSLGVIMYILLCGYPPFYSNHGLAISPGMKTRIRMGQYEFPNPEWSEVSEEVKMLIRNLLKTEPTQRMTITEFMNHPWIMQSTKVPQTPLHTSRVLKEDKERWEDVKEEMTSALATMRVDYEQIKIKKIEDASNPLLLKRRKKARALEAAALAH
Serine/threonine-protein kinase PLK1 (Homo sapiens), sequence (P53350 whole entry): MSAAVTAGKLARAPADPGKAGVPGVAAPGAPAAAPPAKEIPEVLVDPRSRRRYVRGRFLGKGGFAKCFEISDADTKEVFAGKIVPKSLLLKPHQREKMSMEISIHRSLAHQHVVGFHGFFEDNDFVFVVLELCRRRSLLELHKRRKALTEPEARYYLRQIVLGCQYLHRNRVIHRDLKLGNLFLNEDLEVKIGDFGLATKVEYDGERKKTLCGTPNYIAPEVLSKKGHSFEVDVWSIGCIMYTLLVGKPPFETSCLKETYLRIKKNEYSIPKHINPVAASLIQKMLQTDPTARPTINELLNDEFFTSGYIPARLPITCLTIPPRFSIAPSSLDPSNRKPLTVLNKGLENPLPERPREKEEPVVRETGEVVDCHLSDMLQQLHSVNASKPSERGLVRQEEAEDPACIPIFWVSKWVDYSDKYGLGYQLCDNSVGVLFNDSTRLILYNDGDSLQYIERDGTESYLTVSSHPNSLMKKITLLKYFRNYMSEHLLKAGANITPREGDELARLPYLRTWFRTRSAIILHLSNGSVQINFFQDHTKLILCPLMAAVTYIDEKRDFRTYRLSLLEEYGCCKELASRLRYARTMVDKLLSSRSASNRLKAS
Serine/threonine-protein kinase PAK 6 (Homo sapiens), sequence (Q9NQU5 whole entry, looked up): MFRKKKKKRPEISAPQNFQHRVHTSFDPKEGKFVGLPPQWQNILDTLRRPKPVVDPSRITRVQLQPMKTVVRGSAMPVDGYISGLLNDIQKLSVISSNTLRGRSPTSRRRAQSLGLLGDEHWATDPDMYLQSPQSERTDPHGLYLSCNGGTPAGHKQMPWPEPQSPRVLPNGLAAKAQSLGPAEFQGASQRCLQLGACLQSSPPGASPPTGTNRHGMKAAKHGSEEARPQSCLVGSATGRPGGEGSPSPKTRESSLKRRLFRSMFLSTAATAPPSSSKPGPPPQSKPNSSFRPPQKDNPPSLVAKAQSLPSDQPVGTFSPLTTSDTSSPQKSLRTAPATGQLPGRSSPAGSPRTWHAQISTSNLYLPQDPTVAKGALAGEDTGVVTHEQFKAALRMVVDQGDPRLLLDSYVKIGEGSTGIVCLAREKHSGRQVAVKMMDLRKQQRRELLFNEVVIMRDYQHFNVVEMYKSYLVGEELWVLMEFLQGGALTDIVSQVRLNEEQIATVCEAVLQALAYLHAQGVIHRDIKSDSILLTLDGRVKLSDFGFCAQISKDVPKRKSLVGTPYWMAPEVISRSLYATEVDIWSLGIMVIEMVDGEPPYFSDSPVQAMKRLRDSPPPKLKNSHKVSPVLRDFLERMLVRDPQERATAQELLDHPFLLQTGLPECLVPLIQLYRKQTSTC

Activity [1] | Activity [2] | Activity [3] | Activity [4] | Activity [5] | Activity [6] | Activity [7] | Activity [8] | Activity [9] | Activity [10] | Activity [11] | Activity [12] | Activity [13] | Activity [14] | Activity [15] | Activity [16] | Compound
91% | 100% | 105% | 93% | 92% | 104% | 110% | – | – | – | – | – | – | – | – | – | CC(C)c1onc(-c2ccc(F)cc2)c1-c1ccncc1
103% | 102% | 100% | 94% | 100% | 93% | 101% | – | – | – | – | – | – | – | – | – | CC(C)c1noc(-c2ccc(F)cc2)c1-c1ccncc1
– | – | – | – | – | – | – | 67% | 91% | 17% | 81% | 80% | 94% | 82% | 81% | 93% | COc1ccc(/C=C/C(=O)Nc2cc(-c3[nH]c(SC)nc3-c3ccc(F)cc3)ccn2)c(OC)c1
– | – | – | – | – | – | – | 74% | 96% | 46% | 98% | 88% | 105% | 101% | 92% | 93% | COc1ccc(/C=C/C(=O)Nc2cc(-c3[nH]c([S+](C)[O-])nc3-c3ccc(F)cc3)ccn2)c(OC)c1 (configuration not stated)
